According to ChEMBL document CHEMBL3227921, “Synthetic antagonists of in vivo responses by the rat uterus to oxytocin” (J Med Chem, 1979):
Active and inactive are the calls of the source. The calls are words filed in the database; no cut-off is given here. Numbered stars: 1 amine (or outer) side, 2 acyl side, 3 side chain; on linkers, the order of the positions; unused ones are H or OH. Bridge positions count the residues as written; N and C are the ends. Square brackets hold non-standard residues; d marks the D form. Peptide text beside a SMILES is read from it. * marks the point of attachment. X1 = O=C(CC1(S[*:2])CCCCC1)[*:1]; X3 = CCC(CC)(CC(=O)[*:1])S[*:2]; X2 = CC(C)(CC(=O)[*:1])S[*:2]; X4 = NC(=O)NC(=O)CN*; Mpa = O=C(O)CCS

Columns and labels:
Oxytocin receptor [1] = molecular target: T1, Oxytocin receptor (Rattus norvegicus, UniProt P70536); assay: Antagonist activity at oxytocin receptor in rat uterus pretreated with diethylstilbestrol compound treated 1 min prior to oxytocin addition; assay type: tissue-based; conditions: read-out: pA2 (converted)
T1 sequence (P70536 whole entry): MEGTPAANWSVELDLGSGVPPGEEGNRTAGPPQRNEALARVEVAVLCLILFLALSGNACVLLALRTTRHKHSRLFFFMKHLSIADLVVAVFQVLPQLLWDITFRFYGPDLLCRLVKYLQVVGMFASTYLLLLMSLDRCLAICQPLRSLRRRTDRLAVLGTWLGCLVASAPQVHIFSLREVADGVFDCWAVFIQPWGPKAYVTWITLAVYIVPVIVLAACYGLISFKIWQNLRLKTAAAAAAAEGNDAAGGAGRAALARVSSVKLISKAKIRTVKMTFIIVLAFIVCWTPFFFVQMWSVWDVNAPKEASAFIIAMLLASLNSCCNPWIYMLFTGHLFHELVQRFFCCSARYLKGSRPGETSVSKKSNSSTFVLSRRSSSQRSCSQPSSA
Method in brief: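 Isolated uterine horns from diethylstilbestrol-pretreated rats suspended in Munsick's solution without Mg2+. Isometric contractions recorded. Antagonist added to bath 1 min before agonist. pA2 calculated by Schild's method: negative log of the molar antagonist concentration that reduces the response to 2x units of agonist to the response to x units without antagonist. Mean ± SE over assay groups.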

Oxytocin receptor [2] = molecular target: T1, Oxytocin receptor; assay: Antagonist activity at oxytocin receptor in rat uterus pretreated with diethylstilbestrol compound treated 1 min prior to oxytocin addition in presence of 0.5 mM Mg2+; assay type: tissue-based; conditions: read-out: pA2 (converted)
Method in brief: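 Uterine horns from rats pretreated with diethylstilbestrol, bathed in Munsick's solution containing 0.5 mM Mg2+. Isometric contractions recorded, with antagonist added 1 min ahead of agonist. Schild pA2 taken as negative log molar antagonist concentration reducing the 2x-agonist response to the x-unit response without antagonist. Mean ± SE, number of assay groups given.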

Rattus norvegicus [3] = assay: Antioxytocic activity in iv dosed rat uterus pretreated with diethylstilbestrol compound treated 1 min prior to oxytocin injection; assay type: functional, organism-based; conditions: for Kb: read-out: pA2 (converted)
Method in brief: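 Anesthetized diethylstilbestrol-pretreated rats, modified Bisset uterus assay. Antagonist given intravenously 1 min before agonist. Read-out was integrated intrauterine pressure over 10 min after agonist injection. In vivo "pA2" estimated by the Dyckes et al. method; pA2 6.00 corresponds to 67 nmol/kg i.v. and 7.00 to 6.7 nmol/kg. Mean ± SE over assay groups.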

[4] = (§1) Antagonist activity at rat vasopressin receptor
Method in brief: (§2)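 Anesthetized rats, vasopressor responses recorded per Dekanski. Antagonist injected 1 min before agonist. In vivo "pA2" estimated by the method of Dyckes et al., which assumes a volume of distribution for the injected antagonist. Mean ± SE over assay groups.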

Rattus norvegicus [5] = organism: Rattus norvegicus; assay: as §1; method in brief: as §2
[6] = molecular target: T2, Oxytocin receptor (Rattus norvegicus) (UniProt P70536); assay: Partial agonist activity at oxytocin receptor in rat uterus pretreated with diethylstilbestrol compound treated 1 min prior to oxytocin addition in presence of 0.5 mM Mg2+
T2 sequence (whole entry): T1 sequence (P70536 whole entry)

SMILES | Kb (Oxytocin receptor [1]) | Kb (Oxytocin receptor [2]) | pA2 [4] | Activity (Rattus norvegicus [5]) | Activity [6] | Kb (Rattus norvegicus [3]) | Activity (Rattus norvegicus [3])
CC[C@H](C)[C@@H]1NC(=O)[C@H](Cc2ccc(O)cc2)NC(=O)CC2(CCCCC2)SSC[C@@H](C(=O)N2CCC[C@H]2C(=O)N[C@@H](CC(C)C)C(=O)NCC(N)=O)NC(=O)[C@H](CC(N)=O)NC(=O)[C@H](CCC(N)=O)NC1=O (YIQNCPLG-NH2; linker N-5 via X1) | 24.5 nM | 70.8 nM | – | – | – | 224 nM | –
CC[C@H](C)[C@@H]1NC(=O)[C@H](Cc2ccc(OC)cc2)NC(=O)CCSSC[C@@H](C(=O)N2CCC[C@H]2C(=O)N[C@@H](CC(C)C)C(=O)NCC(=O)NC(N)=O)NC(=O)[C@H](CC(N)=O)NC(=O)[C@H](CCC(N)=O)NC1=O ([Mpa]Y(Me)IQNCPL-X4; disulfide 1-6) | 126 nM | 245 nM | – | Active | – | – | Active
CC[C@H](C)[C@@H]1NC(=O)[C@H](Cc2ccc(O)cc2)NC(=O)CC2(CCCCC2)SSC[C@@H](C(=O)N2CCC[C@H]2C(=O)N[C@@H](CC(C)C)C(=O)NCC(N)=O)NC(=O)[C@H](CC(N)=O)NC(=O)[C@H]([C@@H](C)O)NC1=O (YITNCPLG-NH2; linker N-5 via X1) | 12.3 nM | 15.5 nM | 5.86 | – | – | 115 nM | –
CC[C@H](C)[C@@H]1NC(=O)[C@H](Cc2ccc(O)cc2)NC(=O)CC(C)(C)SSC[C@@H](C(=O)N2CCC[C@H]2C(=O)N[C@@H](CC(C)C)C(=O)NCC(N)=O)NC(=O)[C@H](CC(N)=O)NC(=O)[C@H]([C@@H](C)O)NC1=O (YITNCPLG-NH2; linker N-5 via X2) | 30.2 nM | 589 nM | 6.67 | – | Active | 490 nM | –
COc1ccc(C[C@@H]2NC(=O)CC(C)(C)SSC[C@@H](C(=O)N3CCC[C@H]3C(=O)N[C@@H](CCCN=C(N)N)C(=O)NCC(N)=O)NC(=O)[C@H](CC(N)=O)NC(=O)[C@H](CCC(N)=O)NC(=O)[C@H](Cc3ccccc3)NC2=O)cc1 (Y(Me)FQNCPRG-NH2; linker N-5 via X2) | 24.5 nM | – | – | – | – | – | –

Second part, led by results:

Kb (Oxytocin receptor [1]) | Kb (Oxytocin receptor [2]) | pA2 [4] | Activity (Rattus norvegicus [5]) | Activity [6] | SMILES | Kb (Rattus norvegicus [3]) | Activity (Rattus norvegicus [3])
17.4 nM | 15.8 nM | 7.59 | – | – | CC[C@H](C)[C@@H]1NC(=O)[C@H](Cc2ccc(OC)cc2)NC(=O)CC(C)(C)SSC[C@@H](C(=O)N2CCC[C@H]2C(=O)N[C@@H](CC(C)C)C(=O)NCC(N)=O)NC(=O)[C@H](CC(N)=O)NC(=O)[C@H](CCC(N)=O)NC1=O (Y(Me)IQNCPLG-NH2; linker N-5 via X2) | 138 nM | –
19.1 nM | 43.7 nM | 6.3 | – | – | CC[C@H](C)[C@@H]1NC(=O)[C@H](Cc2ccc(O)cc2)NC(=O)CC(CC)(CC)SSC[C@@H](C(=O)N2CCC[C@H]2C(=O)N[C@@H](CC(C)C)C(=O)NCC(N)=O)NC(=O)[C@H](CC(N)=O)NC(=O)[C@H]([C@@H](C)O)NC1=O (YITNCPLG-NH2; linker N-5 via X3) | 339 nM | –
28.2 nM | 151 nM | 6.83 | – | – | CC[C@H](C)[C@@H]1NC(=O)[C@H](Cc2ccc(O)cc2)NC(=O)CC(CC)(CC)SSC[C@@H](C(=O)N2CCC[C@H]2C(=O)N[C@@H](CC(C)C)C(=O)NCC(N)=O)NC(=O)[C@H](CC(N)=O)NC(=O)[C@H](CCC(N)=O)NC1=O (YIQNCPLG-NH2; linker N-5 via X3) | 631 nM | –
22.9 nM | 16.2 nM | 7.32 | – | – | CC[C@H](C)[C@@H]1NC(=O)[C@H](Cc2ccc(OC)cc2)NC(=O)CC(C)(C)SSC[C@@H](C(=O)N2CCC[C@H]2C(=O)N[C@@H](CC(C)C)C(=O)NCC(N)=O)NC(=O)[C@H](CC(N)=O)NC(=O)[C@H]([C@@H](C)O)NC1=O (Y(Me)ITNCPLG-NH2; linker N-5 via X2) | 145 nM | –
– | 2340 nM | – | – | Active | CC[C@H](C)[C@@H]1NC(=O)[C@H](Cc2ccc(O)cc2)NC(=O)CC(C)(C)SSC[C@@H](C(=O)N2CCC[C@H]2C(=O)N[C@@H](CC(C)C)C(=O)NCC(N)=O)NC(=O)[C@H](CC(N)=O)NC(=O)[C@H](CCC(N)=O)NC1=O (YIQNCPLG-NH2; linker N-5 via X2) | – | –
